# Measurements of several laboratories.
# Each line is one published result; the experiments were not run side by side.
# LRRK2 G2019S: Leucine-rich repeat serine/threonine-protein kinase 2 (LRRK2, Homo sapiens, UniProt Q5S007, G2019S)
# LRRK2: Leucine-rich repeat serine/threonine-protein kinase 2 (LRRK2, Homo sapiens, UniProt Q5S007)
SMILES,target,test,conditions,remaining binding [%]
CN([C@@H]1CCc2c(CC(=O)O)c3cc(S(C)(=O)=O)ccc3n2C1)S(=O)(=O)c1ccc(F)cc1,LRRK2 G2019S,"cell-free assay, competition with immobilised ligand",1 µM,100
O=C(NCCCN1CCOCC1)c1ccc(Nc2nccc(-c3cc4ccccc4s3)n2)cc1,LRRK2,"binding, competition with immobilised ligand",1 µM,63
CC(=O)N1CCC(c2ccc(C(=O)NC(=N)N)cc2C(F)(F)F)CC1,LRRK2 G2019S,"cell-free assay, competition with immobilised ligand",1 µM,100
O=C(c1ccc(Nc2ncc(Cl)c(-c3ccc(Cl)s3)n2)cc1)N1CCC(N2CCCC2)CC1,LRRK2 G2019S,"binding, competition with immobilised ligand",1 µM,1.1
Cc1cnn2ncc(-c3ccnc(N(C)C)n3)c2c1,LRRK2,binding,1 µM,47
O=C(c1ccc(Nc2ncc(Cl)c(-c3cc4ccccc4s3)n2)cc1)N1CCC(N2CCCC2)CC1,LRRK2 G2019S,"binding, competition with immobilised ligand",1 µM,5.9
F[C@@H]1CCN(c2nccc(-c3cnn4ncccc34)n2)C1,LRRK2 G2019S,binding,1 µM,100
COc1ncc2cc3ccccc3nc2c1C#N,LRRK2 G2019S,"cell-free assay, competition with immobilised ligand",5 µM,100
COc1cnc(Nc2cccc(S(N)(=O)=O)c2)nc1N1CCN(c2ccccc2)C(=O)C1,LRRK2 G2019S,"binding, competition with immobilised ligand",1 µM,100
C[C@@H]1CCN(c2nccc(-c3cnn4ncccc34)n2)C1,LRRK2,binding,1 µM,59
CC(C)CC(=O)N1CCc2nc(-c3ccc(Br)cc3)nc(N(C)Cc3ccccc3)c2C1,LRRK2 G2019S,"cell-free assay, competition with immobilised ligand",0.1 µM,100
c1cncc(-c2cccc(Nc3nccc(NC4CCCCC4)n3)c2)c1,LRRK2 G2019S,"binding, competition with immobilised ligand",10 µM,61
CN(C)C(=O)Cn1cc(-c2nc(C3(c4ccc(-c5cnc(N)nc5)cc4)CC3)no2)cn1,LRRK2,"cell-free assay, competition with immobilised ligand",1 µM,100
C[C@@H](c1ccc(-n2cnc3c(N)ncnc32)cc1)N1CCc2nn(C)c(Cc3ccccc3)c2C1=O,LRRK2 G2019S,"binding, competition with immobilised ligand",0.1 µM,92
O=C(N[C@H]1CCCCC/C=C\C2C[C@@]2(C(=O)O)NC(=O)[C@@H]2C[C@@H](Oc3ccncc3)CN2C1=O)OC1CCCC1 (some centres unmarked),LRRK2 G2019S,"binding, competition with immobilised ligand",1 µM,86
N[C@@H]1CCN(c2nccc(-c3cnn4ncccc34)n2)C1,LRRK2 G2019S,binding,1 µM,100
Cc1cc(-n2nc(Cc3cc(F)cc(C(F)(F)F)c3)nc2C)ccc1C(N)=O,LRRK2 G2019S,"cell-free assay, competition with immobilised ligand",1 µM,100
c1cnn2ncc(-c3ccnc(N4CCC45COC5)n3)c2c1,LRRK2,binding,1 µM,35
CCN1CCN(Cc2ccc(C(=O)Nc3ccc(C)c(Oc4ccc5c(c4)CC(=O)N5)c3)cc2C(F)(F)F)CC1,LRRK2,"binding, competition with immobilised ligand",1 µM,100
CN(CCCC(F)(F)F)c1nccc(-c2cnn3ncccc23)n1,LRRK2,binding,1 µM,100
O=C(Nc1c[nH]nc1C(=O)NC1CCNCC1)c1cc(F)cc(F)c1,LRRK2 G2019S,"binding, competition with immobilised ligand",1 µM,93
CN(C)c1nccc(-c2cnn3ncccc23)n1,LRRK2 G2019S,binding,1 µM,69
CN1CCN(c2ccc(Nc3nccc(-c4ccccc4)n3)cc2C(F)(F)F)CC1,LRRK2 G2019S,binding,10 µM,100
